Assay results published in ChEMBL document CHEMBL1134847, “Development of orally active nonpeptidic inhibitors of human neutrophil elastase” (J Med Chem, 2001).
In brackets after ≈: the same amount, converted by molar mass.

What was measured:
Cricetinae gen. sp. [1] = assay: (§1) Inhibition of HNE-induced lung hemorrhage in hamsters after oral administration of 30 mg/kg followed by intratracheal instillation of HNE (10 U/lung); assay type: functional, Cricetulus griseus
Outline: (§2)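 Hamsters (n = 6-10) were dosed orally 1 h before intratracheal instillation of HNE (10 U/lung). The read-out was inhibition of the HNE-induced lung hemorrhage.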

Cricetinae gen. sp. [2] = assay: Inhibition of HNE-induced lung hemorrhage in hamsters after oral administration followed by intratracheal instillation of HNE (10 U/lung); assay type: functional; outline: as §2
[3] = Solubility was determined at a pH of […] using 1/14 M phosphate buffer; assay type: physicochemical; settings: pH 7.4
[4] = Solubility was determined at a pH of 1.2 using first fluid (JP13th); assay type: physicochemical; settings: pH 1.2
Outline: (§3)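 Solubility was measured in μg/mL in four vehicles: JP13th first fluid (pH ca. 1.2), 1/14 M phosphate citrate buffer (pH ca. 4.0), physiological saline (pH ca. 5.5) and 1/14 M phosphate buffer (pH ca. 7.4).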

[5] = Solubility was determined at a pH of 4.0 using 1/14 M phosphate citrate buffer; assay type: physicochemical; settings: pH 4; outline: as §3
Neutrophil elastase = target: T1, Neutrophil elastase (Homo sapiens, UniProt P08246); assay: Binding constant derived from inhibition of elastase catalyzed hydrolysis of synthetic substrate
T1 sequence (P08246 whole entry): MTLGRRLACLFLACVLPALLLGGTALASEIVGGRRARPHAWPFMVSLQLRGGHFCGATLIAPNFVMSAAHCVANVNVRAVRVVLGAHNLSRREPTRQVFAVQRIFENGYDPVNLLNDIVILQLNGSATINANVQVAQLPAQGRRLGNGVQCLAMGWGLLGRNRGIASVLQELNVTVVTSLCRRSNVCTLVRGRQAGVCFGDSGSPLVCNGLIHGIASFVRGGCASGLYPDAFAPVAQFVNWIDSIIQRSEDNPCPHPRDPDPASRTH

Cricetinae gen. sp. [6] = assay: as §1; assay type: functional; outline: as §2

SMILES	ED50 (Cricetinae gen. sp. [2])	inhibition in vivo at 30 mg/kg (Cricetinae gen. sp. [6])	also measured
CC(C)[C@H](NC(=O)Cn1c(-c2ccc(F)cc2)ncc(N)c1=O)C(=O)c1nnc(-c2ccccc2)o1	–	–	inhibition in vivo at 30 mg/kg (Cricetinae gen. sp. [1]): 9%
CC(C)[C@H](NC(=O)Cn1c(-c2ccccc2)nccc1=O)C(=O)c1nnc(C2(C)CC2)o1	6.6 mg/kg	–	–
CC(C)C(NC(=O)Cn1c(-c2ccc(F)cc2)ncc(N)c1=O)C(=O)c1nnc(C(C)(C)C)o1 (configuration not stated)	10 mg/kg	–	–
CC(C)[C@H](NC(=O)Cn1c(-c2ccccc2)ncc(N)c1=O)C(=O)c1nnc(C(C)(C)c2ccccc2)o1	25 mg/kg	–	solubility [3]: 20 µg/mL (≈ 38.9 µM); solubility [4]: 499 µg/mL (≈ 970 µM); solubility [5]: 26 µg/mL (≈ 50.5 µM)
CC(C)[C@H](NC(=O)CN1C(=O)CN=C(c2ccc(Cl)cc2)c2ccccc21)C(=O)c1nnc(C(C)(C)C)o1	–	22%	Ki (Neutrophil elastase): 57.8 nM
CC(C)[C@H](NC(=O)Cn1c(-c2ccc(F)cc2)nccc1=O)C(=O)c1nnc(C2(C)CC2)o1	5.5 mg/kg	–	–
CC(C)[C@H](NC(=O)Cn1c(-c2cccnc2)ncc(N)c1=O)C(=O)c1nnc(C(C)(C)C)o1	–	6%	–
Cc1cccc(Cc2nnc(C(=O)[C@@H](NC(=O)Cn3c(-c4ccc(F)cc4)ncc(N)c3=O)C(C)C)o2)c1	13 mg/kg	–	–
CC(C)C(NC(=O)Cn1c(-c2ccc(F)cc2)ncc(N)c1=O)C(=O)C(F)(F)F (configuration not stated)	7.5 mg/kg	–	–
CC(C)[C@H](NC(=O)CN1C(=O)N[C@H](Cc2c[nH]c3ccccc23)C1=O)C(=O)c1nnc(C(C)(C)C)o1	–	22%	–
CC(C)[C@H](NC(=O)[C@@H]1CCCN1C(=O)[C@@H](NS(C)(=O)=O)C(C)C)C(=O)c1nnc(C(C)(C)C)o1	–	17%	–
CC(C)OC(=O)N1c2ccccc2C[C@H]1C(=O)N[C@H](C(=O)c1nnc(C(C)(C)C)o1)C(C)C	–	–	Ki (Neutrophil elastase): 114 nM
CC(C)[C@H](NC(=O)[C@@H]1Cc2ccccc2CN1C(=O)[C@@H](NC(=O)c1cccnc1)C(C)C)C(=O)c1nnc(C(C)(C)C)o1	14.2 mg/kg	–	Ki (Neutrophil elastase): 1.66 nM
CC(C)C[C@@H]1NC(=O)N(CC(=O)N[C@H](C(=O)c2nnc(C(C)(C)C)o2)C(C)C)C1=O	–	0%	–
Cc1nnc(C(=O)[C@@H](NC(=O)Cn2c(-c3ccc(F)cc3)ncc(N)c2=O)C(C)C)o1	–	47%	–
CC(C)c1nnc(C(=O)[C@@H](NC(=O)Cn2c(-c3ccc(F)cc3)ncc(N)c2=O)C(C)C)o1	–	–	inhibition in vivo at 30 mg/kg (Cricetinae gen. sp. [1]): 79%
CC(C)[C@H](NC(=O)Cn1c(-c2ccc(F)cc2)ncc(N)c1=O)C(=O)c1nnc(C(C)(C)c2ccccc2)o1	10 mg/kg	–	–
